According to ChEMBL document CHEMBL2150868, “Bi-, tri-, and polycyclic acylphloroglucinols from Hypericum empetrifolium” (J Nat Prod, 2012):

assay: Antiangiogenic activity in bovine endothelial cells assessed as inhibition of cell proliferation; assay type: functional, cell-based; details: Bos taurus

| SMILES | IC50 [µM] |
| --- | --- |
| CC(C)=CCC[C@]1(C)[C@@H](CC=C(C)C)C[C@]2(CC=C(C)C)C(=O)C(CC=C(C)C)=C(O)[C@@]1(C(=O)C(C)C)C2=O | 2.1 |

assay: Antiangiogenic activity in SV-40T transfected human HMEC1 cells assessed as inhibition of cell proliferation after 72 hrs by crystal violet staining; assay type: functional, cell-based; details: HMEC-1, 72 h
How it was run: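 SV-40T-transfected human microvascular endothelial HMEC-1 cells kept at 37 °C, 5% CO2, humidified. Seeded 1.5 × 10^3 cells/well in endothelial growth medium with 10% FCS, allowed 24 h adhesion (crystal-violet baseline plate). Exposed to 0.1−30 or 0.2−60 μM compound (DMSO; 0.1% DMSO control) for 72 h. Crystal violet stain, A540. IC50 ± SD from three independent experiments, hexaplicates.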

| SMILES | IC50 [µM] |
| --- | --- |
| CC(C)C(=O)c1c(O)cc(O)c2c1O[C@]1(C)CCCC(C)(C)[C@H]1C2 (relative stereo) [EMPETRIFERDINAN A] | 24.4 |
| CCC(C)C(=O)c1c(O)cc(O)c2c1O[C@](C)(CCC=C(C)C)[C@@H](O)C2 (relative stereo) [EMPETRIKARINOL B] | 18.4 |
| CCC(C)C(=O)c1c(O)cc(O)c2c1O[C@]1(C)CCCC(C)(C)[C@H]1C2 (relative stereo) [EMPETRIFERDINAN B] | 16.6 |
| CCC(C)C(=O)c1c(O)cc(O)c2c1OC(C)(CCC=C(C)C)C=C2 (centres undefined) [EMPETRIKARINEN B] | 15 |
| CC(C)=CCCC1(C)CCc2c(O)cc(O)c(C(=O)C(C)C)c2O1 (centres undefined) | 16.5 |
| COc1cc(O)c(CC=C(C)C)c(O)c1C(=O)/C=C/c1ccc(O)cc1 [XANTHOHUMOL] | 11.4 |
| CCC(C)C(=O)c1c(O)cc2c3c1OC(C)(C)C1CCC(C)(CC31)O2 (centres undefined) [EMPETRIFRANZINAN C] | 9.2 |
| CCC(C)C(=O)c1c(O)cc2c(c1O)CCC(C)(CCC=C(C)C)O2 (centres undefined) | 21.1 |
| CCC(C)C(=O)c1c(O)cc(O)c2c1OC(C)(CCC=C(C)C)CC2 (centres undefined) | 13.3 |
| CC(C)=CCCC1(C)C=Cc2c(O)cc(O)c(C(=O)C(C)C)c2O1 (centres undefined) [EMPETRIKARINEN A] | 24.4 |
| CCC(C)C(=O)c1c(O)cc(O)c2c1O[C@]1(C)CC[C@@H](O)C(C)(C)[C@H]1C2 (relative stereo) [EMPETRIFERDINOL] | 29.2 |
| CC(C)=CCCC1(C)CCc2c(cc(O)c(C(=O)C(C)C)c2O)O1 (centres undefined) | 29.6 |
| CC(C)=CCC[C@@]1(C)Oc2c(c(O)cc(O)c2C(=O)C(C)C)C[C@@H]1O (relative stereo) [EMPETRIKARINOL A] | 23.4 |
